SMILES strings stand for the structures.

Cystic fibrosis transmembrane conductance regulator (Homo sapiens, UniProt P13569), sequence (P13569 as listed by the source): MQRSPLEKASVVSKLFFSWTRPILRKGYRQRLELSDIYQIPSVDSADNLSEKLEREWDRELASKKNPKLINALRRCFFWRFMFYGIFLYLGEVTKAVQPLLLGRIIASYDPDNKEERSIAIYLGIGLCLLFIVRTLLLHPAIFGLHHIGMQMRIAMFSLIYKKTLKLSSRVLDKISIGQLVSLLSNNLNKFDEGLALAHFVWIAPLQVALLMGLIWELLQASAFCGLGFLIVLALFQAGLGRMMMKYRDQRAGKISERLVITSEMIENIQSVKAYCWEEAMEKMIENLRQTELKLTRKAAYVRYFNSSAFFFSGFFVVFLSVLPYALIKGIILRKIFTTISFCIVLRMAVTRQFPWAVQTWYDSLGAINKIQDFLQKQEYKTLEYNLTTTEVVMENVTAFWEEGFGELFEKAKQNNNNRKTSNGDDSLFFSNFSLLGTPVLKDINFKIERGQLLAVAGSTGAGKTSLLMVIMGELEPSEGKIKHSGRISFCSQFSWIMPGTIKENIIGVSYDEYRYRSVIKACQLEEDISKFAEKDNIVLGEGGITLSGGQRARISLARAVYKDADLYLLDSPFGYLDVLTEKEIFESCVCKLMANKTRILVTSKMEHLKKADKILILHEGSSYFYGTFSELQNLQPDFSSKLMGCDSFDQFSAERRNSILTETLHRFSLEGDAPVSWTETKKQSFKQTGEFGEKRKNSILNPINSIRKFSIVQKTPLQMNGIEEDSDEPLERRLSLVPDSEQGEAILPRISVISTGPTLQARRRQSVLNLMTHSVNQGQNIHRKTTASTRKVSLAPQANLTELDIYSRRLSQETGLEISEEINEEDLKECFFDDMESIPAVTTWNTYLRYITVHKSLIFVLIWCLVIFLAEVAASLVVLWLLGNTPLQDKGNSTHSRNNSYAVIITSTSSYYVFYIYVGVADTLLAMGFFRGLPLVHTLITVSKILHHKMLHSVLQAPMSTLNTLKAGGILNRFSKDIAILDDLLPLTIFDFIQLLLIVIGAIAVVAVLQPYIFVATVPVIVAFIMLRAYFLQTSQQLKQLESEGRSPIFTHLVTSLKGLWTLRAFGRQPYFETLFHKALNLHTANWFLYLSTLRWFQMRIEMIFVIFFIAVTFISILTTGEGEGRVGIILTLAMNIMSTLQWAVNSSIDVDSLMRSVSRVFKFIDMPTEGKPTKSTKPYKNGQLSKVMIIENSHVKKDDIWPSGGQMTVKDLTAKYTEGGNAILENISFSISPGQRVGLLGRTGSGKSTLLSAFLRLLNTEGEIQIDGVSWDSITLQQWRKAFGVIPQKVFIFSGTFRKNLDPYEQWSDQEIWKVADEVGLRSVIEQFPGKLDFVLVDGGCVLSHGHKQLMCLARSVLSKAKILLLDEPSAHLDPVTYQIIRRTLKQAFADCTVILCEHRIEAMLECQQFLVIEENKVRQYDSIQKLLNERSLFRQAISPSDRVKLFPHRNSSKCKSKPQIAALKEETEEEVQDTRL
Cystic fibrosis transmembrane conductance regulator (Homo sapiens, UniProt P13569, F508DEL), sequence (P13569 as listed by the source): as above

One experiment concerns the target Cystic fibrosis transmembrane conductance regulator (Homo sapiens, UniProt P13569). Kind of experiment: (§1) Activity of human CFTR F508 deletion mutant expressed in FRT cells assessed as potentiation of genistein-induced iodine ion influx after 24 hrs by YFP-H148Q/I152L fluorescent quenching assay. In kind it is cell-based. The conditions noted are these: frt. The procedure, abridged: (§2)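 FRT cells co-expressing human ΔF508-CFTR and the iodide-sensitive YFP-H148Q/I152L sensor were incubated 24 h with each compound. Iodide influx, used as a chloride surrogate, was then read from the kinetics of YFP quenching after iodide addition, with cells stimulated by a cAMP agonist plus genistein. Corrector activity was derived from influx versus concentration data.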
By EC50 is commonly meant the concentration giving half of the maximal effect. In the case of `COc1ccc(Cl)cc1Nc1nnc(-c2csc(NC(=O)C(C)(C)C)n2)s1`, the EC50 entry was “Not Active”. The same measure, in the same setting: to `COc1ccc(Cl)cc1-n1cc(-c2sc(NC(=O)C(C)(C)C)nc2C)[nH]c1=O` belongs “Not Active”; to `COc1ccc(Cl)cc1Nc1nc(C)c(-c2csc(NC(=O)C(C)(C)C)n2)s1`, “Not Active”.

The next experiment has as its target Cystic fibrosis transmembrane conductance regulator (Homo sapiens, UniProt P13569, F508DEL). Described as §1. In kind it is cell-based.
Details: not given; call rule not given here
The procedure, abridged:
as §2
With `COc1ccc(Cl)cc1Nc1nc(-c2nnc(NC(=O)C(C)(C)C)o2)cs1`, the EC50 was found to be 0.59 µM. In the case of `COc1ccc(Cl)cc1Nc1nnc(-c2csc(NC(=O)C(C)(C)C)n2)o1`, the EC50 stood at 0.66 µM.

Take `COc1ccc(Cl)cc1Nc1nc(-c2sc(NC(=O)C(C)(C)C)nc2C)cs1`: the EC50 was 0.87 µM. On the same count and under the same terms, to `COc1ccc(Cl)cc1Nc1ncc(-c2sc(NC(=O)C(C)(C)C)nc2C)o1` belongs 0.74 µM.

Source of the values: ChEMBL document CHEMBL3352347, “ΔF508-CFTR correctors: synthesis and evaluation of thiazole-tethered imidazolones, oxazoles, oxadiazoles, and thiadiazoles” (Bioorg Med Chem Lett, 2014).
